Reference: publication PMC3772774 (Molecular cancer therapeutics, 2013)

Tests used:
[1] = tested on: c-Myc activation; assay: c-Myc activation sensor luciferase assay in SK-ST stable cells; type: cell-based, human; conditions: for fold by which IC50 for sensor signal inhibition is higher than that of NTZ: SK-ST cells, PD98059 2hrs, U0126 1hr, Atorvastatin 16hrs
[2] = tested on: c-Myc; assay: c-Myc inhibition in different cancer cell lines; type: cell-based; conditions: read-out: IC50 for c-Myc inhibition, range over different cancer cell lines
Procedure, shortened: (§1)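 SKBR3 (McCoy's 5a), lymphoma (RPMI plus 3.96×10-4% 2-mercaptoethanol) and osteosarcoma 1325 (DMEM) cells, all with 10% FBS, at 37°C, 5% CO2, were exposed to test compound as in the sensor assay. Lysates (50μg protein) were immunoblotted for phospho-c-Myc (Thr58/Ser62) and c-Myc, with β-actin as loading control, then ECL and densitometry. IC50 came from a four-parameter nonlinear fit of fold-change against log concentration; ≥3 repeats.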

[3] = tested on: phospho c-Myc; assay: Western blot of endogenous phospho c-Myc in lymphoma cells; type: cell-based; conditions: read-out: IC50 of inhibition of phospho c-Myc level
Procedure, shortened: as §1

[4] = tested on: SK-ST xenografts; assay: SK-ST breast cancer xenograft model in nude mice; type: in vivo
[5] = tested on: SK-FST xenografts; assay: SK-FST breast cancer xenograft model in nude mice; type: in vivo; conditions: 200mg/kg gavage twice a day, about 18 days after implantation
[6] = tested on: phospho c-Myc; assay: Western blot of endogenous phospho c-Myc in osteosarcoma cells; type: cell-based; conditions: read-out: IC50 of inhibition of phospho c-Myc level
Procedure, shortened: as §1

[7] = tested on: SKBR3 cells; assay: MTS cell toxicity assay in SKBR3 cells; type: cell-based, human
[8] = biological target: full-length firefly luciferase (SK-FST cells) (Photinus pyralis, UniProt P08659); assay: Full-length firefly luciferase control assay in SK-FST stable cells; type: cell-based; conditions: 16hrs treatment
Chain of full-length firefly luciferase (SK-FST cells) (P08659 whole entry): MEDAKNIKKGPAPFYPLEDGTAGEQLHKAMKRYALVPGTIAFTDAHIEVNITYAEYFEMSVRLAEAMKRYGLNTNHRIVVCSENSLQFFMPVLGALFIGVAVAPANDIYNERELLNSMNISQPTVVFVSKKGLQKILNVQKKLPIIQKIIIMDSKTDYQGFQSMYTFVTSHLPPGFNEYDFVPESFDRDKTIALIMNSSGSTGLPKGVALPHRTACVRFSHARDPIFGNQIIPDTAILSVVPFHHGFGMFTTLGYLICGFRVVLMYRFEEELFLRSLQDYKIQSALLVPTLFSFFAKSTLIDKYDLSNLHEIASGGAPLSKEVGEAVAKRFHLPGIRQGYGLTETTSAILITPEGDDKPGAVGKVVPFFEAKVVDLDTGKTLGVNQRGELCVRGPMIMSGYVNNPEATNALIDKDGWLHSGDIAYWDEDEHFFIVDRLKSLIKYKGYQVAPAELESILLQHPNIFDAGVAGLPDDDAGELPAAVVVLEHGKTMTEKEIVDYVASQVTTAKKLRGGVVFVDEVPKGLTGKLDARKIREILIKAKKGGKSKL
Procedure, shortened: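 SKBR3 cells stably expressing full-length firefly luciferase on a single vector, selected with 3μg/ml puromycin, grown in McCoy's 5a with 10% FBS at 37°C, 5% CO2. Test compound was applied for 16hrs. D-Luciferin (45μg/ml in PBS, pH 7.0) was added to the medium and IVIS images were taken at 2-min intervals until peak. Photon output was normalized to total lysate protein; ≥3 repeats.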

SMILES: COc1cccc(-c2cc(=O)c3ccccc3o2)c1N [PD98059]
- fold by which IC50 for sensor signal inhibition is higher than that of NTZ [1]: about 2000 fold

SMILES: N#CC(=C(/N)Sc1ccccc1N)/C(C#N)=C(/N)Sc1ccccc1N [U0126]
- fold by which IC50 for sensor signal inhibition is higher than that of NTZ [1]: ~500 fold

SMILES: CC(C)c1c(C(=O)Nc2ccccc2)c(-c2ccccc2)c(-c2ccc(F)cc2)n1CC[C@@H](O)C[C@@H](O)CC(=O)O [Atorvastatin]
- fold by which IC50 for sensor signal inhibition is higher than that of NTZ [1]: about 50 fold

SMILES: CC(=O)Oc1ccccc1C(=O)Nc1ncc([N+](=O)[O-])s1 [NTZ, nitazoxanide]
- IC50 [2]: 10 to 500 nM
- IC50 ([1]; Homo sapiens, 16 h, read-out: IC50 for the sensor signal inhibition): ~100 nM
- IC50 [3]: 440 nM
- common side effects (diarrhea, vomiting, skin rash) ([4]; 200mg/kg gavage twice a day for 27 days): didn’t observe the common side effects
- tumor growth by gross inspection and caliper measurements ([4]; 200mg/kg gavage twice a day, 27 days after implantation, P=0.00007 vs CMC): drastic inhibition of tumor growth
- bioluminescent signal from SK-ST xenografts (c-Myc activation) ([4]; 200mg/kg gavage twice a day, vs CMC group): greatly inhibited
- caspase-3 staining, average positive cells in each sample ([4]; tumor samples, 200mg/kg gavage twice a day, CMC group 5±2, P<0.03): 23±8 positive cells
- endogenous phospho and c-Myc protein levels in tumor samples ([4]; western blot, NTZ vs CMC group): greatly reduced
- bioluminescent signal of SK-FST xenografts [5]: sustained decrease of the signal
- IC50 [6]: 12 nM
- half-maximal lethal dose (LD50) [7]: about 1 μM
- change of FL signal in SK-FST cells (direct effect on luciferase activity) [8]: no significant changes
